STAT1 activator = STAT1 signaling activation; NIH 3T3 STAT1-luciferase reporter, IFN-gamma, luminescence; 100% = IFN-gamma alone, no compound; activation (% of control), % at 5.5 µM; hit rate 2.6% among 200,000; AID 932;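 active = activation above the screen-wide mean activation plus 3 SD, cut at about 130% in these data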;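 also: raw ratio to IFN-gamma control signal so 100% means no change and 0% no light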
STAT3 activator = STAT3 signaling activation; U3A cells, IL-6 STAT3-luciferase reporter, luminescence; 100% = signal with IL-6 EC80 alone; hit rate 0.91% among 190,000; AID 871; activation (% of control), % at 5.6 µM;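 active = activation above the screen-wide mean of compound activation plus 3 SD, cut at about 130% in these data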;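 also: 0% = background luminescence of wells with medium and substrate only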
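Material: STAT1-lacking human U3A cells, STAT3 luciferase reporter | Benchmarks: IL-6-only wells as 100% reference | Probe or stimulus: IL-6 (33 ng/mL) | Timing: Compound 1 h, then IL-6 6 h at 37 °C | Detection: Luminescence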
STAT1 inh = inhibitors of IFN-gamma induced STAT1 signaling. NIH 3T3 STAT1-luciferase reporter, luminescence. inhibition, % at 5.5 µM. hit rate 0.35% among 200,000;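 active = inhibition above a set limit, the mean inhibition across all tested compounds plus 3 SD, cut at about 34% in these data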;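 also: 0% = IFN-gamma with DMSO and 100% = IFN-gamma with 300 µM nifuroxazide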
NF-kB expr up = raises NF-kB expression in human neuronal cells | hit rate 1.6% among 190,000 | NF-kB reporter expression; active compounds read high | fold change at 12.5 µM | AID 1239; in the data active = fold change above about 3.3
APP 5'UTR act = activates APP 5'UTR luciferase reporter; SH-SY5Y APP 5'UTR luciferase reporter, luminescence; zero percent = DMSO vehicle wells; hit rate 1% among 190,000; activation, % at 2 µM;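 active = activation above a set limit, based on mean plus 3 SD of controls, cut at about 140% in these data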
STAT3 blocker = inhibitors of IL-6 induced STAT3 signaling | hit rate 0.89% among 190,000 | U3A cells, IL-6 STAT3-luciferase reporter, luminescence; host cell line lacks STAT1 | inhibition, % at 5.5 µM;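 active = inhibition above the mean inhibition across all screened compounds plus 3 SD, cut at about 44% in these data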;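 also: 0% = DMSO only wells and 100% = 100 µM nifuroxazide control wells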
Active calls of the source: *. Rows were chosen to be rich in hits. Some 4.9% of all compounds tested hit in one or more screens of this group.

How did CCOC(=O)c1cnc(Nc2nc3ccccc3o2)nc1C do in these assays?
STAT1 activator: 59; STAT3 activator: 21; STAT1 inh: 45*; NF-kB expr up: 3.5*; APP 5'UTR act: 104; STAT3 blocker: 96*

What do the screens show for `CCOc1ccc2c(c1)sc(=NC(=O)C1CC1)n2C`?
STAT1 activator: 150*; STAT3 activator: 99; STAT1 inh: -58; NF-kB expr up: 3; APP 5'UTR act: 56; STAT3 blocker: 1

Results for CCN(CC)S(=O)(=O)c1cc(C(=O)OCC(=O)Nc2cccc(S(=O)(=O)N(C)C)c2)ccc1F ?
STAT1 activator: 95; STAT3 activator: 108; STAT1 inh: 5; NF-kB expr up: 0.94; APP 5'UTR act: -7; STAT3 blocker: 3

What do the screens show for `Cc1noc(NS(=O)(=O)c2ccc(N/C=C/C(=O)c3cccnc3)cc2)c1C`?
STAT1 activator: 103; STAT3 activator: 94; STAT1 inh: -2; NF-kB expr up: 1.4; APP 5'UTR act: -12; STAT3 blocker: 14

What do the screens show for `CN1CCN(c2cnn(-c3ccccc3)c(=O)c2Br)CC1`?
STAT1 activator: 110; STAT3 activator: 104; STAT1 inh: -15; NF-kB expr up: 1; APP 5'UTR act: 15; STAT3 blocker: 1

Results for O=C(Nc1ccc([N+](=O)[O-])cc1)c1ccccc1F ?
STAT1 activator: 138*; STAT3 activator: 90; STAT1 inh: -43; NF-kB expr up: 2.5; APP 5'UTR act: 62; STAT3 blocker: 14

How did O=C(O)c1ccc(NC(=O)c2cn(-c3ccccc3)nc2-c2ccccc2)cc1 do in these assays?
STAT1 activator: 146*; STAT3 activator: 118; STAT1 inh: -52; NF-kB expr up: 0.97; APP 5'UTR act: 13; STAT3 blocker: -12

How did O=C(CCC(=O)Nc1ccccc1)NNC(=O)c1cccs1 do in these assays?
STAT1 activator: 97; STAT3 activator: 109; STAT1 inh: 3; NF-kB expr up: 1; APP 5'UTR act: 13; STAT3 blocker: -3

How did CCc1nc2ccccc2n1Cc1ccccc1F do in these assays?
STAT1 activator: 92; STAT3 activator: 102; STAT1 inh: 9; NF-kB expr up: 1.2; APP 5'UTR act: 4; STAT3 blocker: -3

How did Nc1nc(CSc2nc3ccccc3[nH]2)cs1 do in these assays?
STAT1 activator: 112; STAT3 activator: 102; STAT1 inh: -13; NF-kB expr up: 1.5; APP 5'UTR act: 17; STAT3 blocker: 3

How did O=C(CSc1cccc2cccnc12)N1CCCC1 do in these assays?
STAT1 activator: 97; STAT3 activator: 101; STAT1 inh: 2; NF-kB expr up: 5*; APP 5'UTR act: -28; STAT3 blocker: 5

Results for COc1c(O)ccc(/C=C(\C#N)c2nc3ccccc3[nH]2)c1[N+](=O)[O-] ?
STAT1 activator: 134*; STAT3 activator: 118; STAT1 inh: -39; NF-kB expr up: 1.1; APP 5'UTR act: 88; STAT3 blocker: -21

What do the screens show for `Nc1ccc(O)c(-c2nc3ccccc3s2)c1`?
STAT1 activator: 128; STAT3 activator: 130; STAT1 inh: -31; NF-kB expr up: 2.1; APP 5'UTR act: 22; STAT3 blocker: -27

How did CCOC(=O)c1cc2c(s1)-c1ccccc1CC2 do in these assays?
STAT1 activator: 131*; STAT3 activator: 174*; STAT1 inh: -34; NF-kB expr up: 1.9; APP 5'UTR act: 41; STAT3 blocker: -76

How did Cc1cccc(-c2cc3nc(C)cc(C)n3n2)c1 do in these assays?
STAT1 activator: 150*; STAT3 activator: 116; STAT1 inh: -57; NF-kB expr up: 5.9*; APP 5'UTR act: 142*; STAT3 blocker: -16

What do the screens show for `Cc1cc(S(=O)(=O)Nc2c(C(=O)O)[nH]c3ccccc23)ccc1F`?
STAT1 activator: 96; STAT3 activator: 135*; STAT1 inh: 5; NF-kB expr up: 1; APP 5'UTR act: -4; STAT3 blocker: -34

Results for Cc1ccc(-n2nnnc2SCn2nnc3ccccc3c2=O)cc1 ?
STAT1 activator: 107; STAT3 activator: 108; STAT1 inh: -7; NF-kB expr up: 2.2; APP 5'UTR act: 57; STAT3 blocker: -5

How did Cc1ccc(C)c(NC(=S)Nc2ncccc2C)c1 do in these assays?
STAT1 activator: 132*; STAT3 activator: 100; STAT1 inh: -36; NF-kB expr up: 1.7; APP 5'UTR act: 36; STAT3 blocker: 11

Results for COc1cc(C)ccc1OCCOCCOc1cc(C)c(C)cc1Br ?
STAT1 activator: 98; STAT3 activator: 109; STAT1 inh: 3; NF-kB expr up: 0.94; APP 5'UTR act: -1; STAT3 blocker: -6

What do the screens show for `CC(C)Cc1cc(C(=O)NCc2cccs2)no1`?
STAT1 activator: 134*; STAT3 activator: 115; STAT1 inh: -40; NF-kB expr up: 3.1; APP 5'UTR act: 60; STAT3 blocker: -20

Results for CC(Cc1ccsc1)NC(=O)CCc1nnc(CCc2ccccc2)o1 (configuration not stated) ?
STAT1 activator: 102; STAT3 activator: 99; STAT1 inh: -5; NF-kB expr up: 1.1; APP 5'UTR act: 7; STAT3 blocker: 7

How did Cc1ccc(S(=O)(=O)N(C)CCCC(=O)Nc2ccc(F)cc2)cc1 do in these assays?
STAT1 activator: 99; STAT3 activator: 94; STAT1 inh: 1; NF-kB expr up: 1; APP 5'UTR act: 5; STAT3 blocker: 12

How did CCCCOc1ccc(/C(N)=N/O)cc1 do in these assays?
STAT1 activator: 104; STAT3 activator: 111; STAT1 inh: -3; NF-kB expr up: 2.2; APP 5'UTR act: 35; STAT3 blocker: -6

Results for C=CCN(CC(=O)O)S(=O)(=O)c1ccccc1C(F)(F)F ?
STAT1 activator: 108; STAT3 activator: 101; STAT1 inh: -10; NF-kB expr up: 1.4; APP 5'UTR act: -10; STAT3 blocker: 1

Results for COc1ccc(C2=NN3C(C2)c2ccccc2OC32C(=O)N(C)c3ccccc32)cc1 (configuration not stated) ?
STAT1 activator: 82; STAT3 activator: 120; STAT1 inh: 6; NF-kB expr up: 6*; APP 5'UTR act: 187*; STAT3 blocker: -12

How did COc1ccc(C(=O)c2ccc(Cl)c([N+](=O)[O-])c2)cc1 do in these assays?
STAT1 activator: 96; STAT3 activator: 103; STAT1 inh: 4; NF-kB expr up: 3.6*; APP 5'UTR act: -95; STAT3 blocker: -1

What do the screens show for `COC(=O)c1ccc(Cn2cnc3c(cnn3-c3ccc(F)cc3)c2=O)o1`?
STAT1 activator: 99; STAT3 activator: 102; STAT1 inh: 1; NF-kB expr up: 0.99; APP 5'UTR act: -1; STAT3 blocker: 4

Results for O=C(/C=C\Nc1ccc2c(c1)OCO2)c1ccccn1 ?
STAT1 activator: 21; STAT3 activator: 11; STAT1 inh: 87*; NF-kB expr up: 1.3; APP 5'UTR act: 120; STAT3 blocker: 103*

How did C=CCSc1nn2c(=O)c3ccccc3nc2s1 do in these assays?
STAT1 activator: 134*; STAT3 activator: 96; STAT1 inh: -37; NF-kB expr up: 2.6; APP 5'UTR act: 70; STAT3 blocker: 15
